The record followed here is ChEMBL document CHEMBL5528081 (J Med Chem, 2024).

Data set [1] in a line: Inhibition of Nef protein-dependent MHC-1 HLA-A2 down modulation in human CD4 positive T cells transduced with replication defective HIV containing GFP reporter (delta GPE) assessed as restoration of MHC-1 measured after 24 hrs by HLA-A2 staining based flow cytometry. Format: cell-based, Human immunodeficiency virus, CD4+ T cell. The note with it: Human immunodeficiency virus 1, CD4+ T cell, 24 h. (In general: A flow cytometer gives signals particle by particle.)

Data set [2] is described as follows: Inhibition of V-ATPase-dependent lysosomal acidification in human CD4 positive T cells transduced with replication defective HIV containing GFP reporter (delta GPE) assessed as fluorescence of pH-sensitive Lysotracker dye incubated for 24 hrs by flow cytometry. Type of data set: cell-based. The note with it: CD4+ T cell. A digest of the protocol: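 CD8-depleted PHA/IL-2-activated primary CD4+ T cells spinoculated with VSV-G-pseudotyped HIV ΔGPE, 48 h later plated 1×10^5/well and treated 24 h with serial dilutions (top 1000 nM, final IL-2 50 U/mL).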

The nature of data set [3]: Cytotoxicity against human CD4 positive T cells transduced with replication defective HIV containing GFP reporter (delta GPE) assessed as cell viability by measuring vital dye uptake incubated for 72 hrs by flow cytometric assay. Type of data set: toxicity, cell-based. In a few lines:
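Primary human PBMCs, CD8-depleted, PHA-L (10 ug/mL) then IL-2 activated; donor-matched mock-transduced cells plated 1×10^5/well in R10 with IL-2 (final 50 U/mL), compounds serially diluted from DMSO stocks (top 1000 nM), 72 h.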

Data set [4] deals with CD4+ T cell. The note with it: Human immunodeficiency virus, dose 0.05-10 nM.

Take `CC[C@H]1OC(=O)[C@H](C)[C@@H](O[C@@H]2O[C@H](C)C[C@H](N(C)C)[C@H]2O)[C@@H](C)C[C@@H](C)C(=O)/C=C/[C@H]1C`: the IC50 in data set [1] and in data set [2] was greater than 1000 nM in each case. In addition, the concentration for half-maximal inhibition (IC50) at 72 h in data set [3] is greater than 1000 nM.

For `C/C=C/[C@H]1O[C@@](O)([C@@H](C)[C@H](O)[C@H](C)[C@H]2OC(=O)/C(OC)=C/C(C)=C/[C@@H](C)[C@@H](O)[C@@H](CC)[C@@H](O)[C@H](C)C/C(C)=C/C=C/[C@@H]2OC)C[C@@H](O[C@H]2C[C@@H](O)[C@H](OC(N)=O)[C@@H](C)O2)[C@@H]1C`, the inhibition entry in data set [4] was “Dose-Dependent Effect”.

For the compound `CC[C@H]1OC(=O)C(C)C(O)[C@@H](C)C[C@@H](C)C(=O)/C=C/[C@H]1C` (stereo not given in full), the IC50 in data set [1] was 350 nM; in data set [2], 1720 nM. Also, the 50% inhibitory concentration (IC50) at 72 h in data set [3] came to 140 nM.

Turning to `COc1cc2c(O)c3c(c(-c4ccc5c(c4)OCO5)c2cc1OC)C(=O)OC3` [DIPHYLLIN], the IC50 in data set [1] and in data set [2] was greater than 1000 nM in each case. Besides, the IC50 at 72 h in data set [3] is greater than 1000 nM.

Consider `CO[C@H]1/C=C/O[C@@]2(C)Oc3c(C)c(O)c4c(O)c(c(/C=N/N5CCN(C)CC5)c(O)c4c3C2=O)NC(=O)/C(C)=C\C=C\[C@H](C)[C@H](O)[C@@H](C)[C@@H](O)[C@@H](C)[C@H](OC(C)=O)[C@@H]1C` [RIFAMPIN], for which the half-inhibitory concentration (IC50) in data set [1] and in data set [2] was greater than 1000 nM each time. In data set [3], the half-inhibitory concentration (IC50) at 72 h was greater than 1000 nM.

In the case of `C/C=C/[C@H]1O[C@@](O)([C@@H](C)[C@H](O)[C@H](C)[C@H]2OC(=O)/C(OC)=C/C(C)=C/[C@@H](C)[C@@H](O)[C@@H](CC)[C@@H](OC(C)=O)[C@H](C)C/C(C)=C/C=C/[C@@H]2OC)C[C@@H](O[C@H]2C[C@@H](OC(C)=O)[C@H](OC(N)=O)[C@@H](C)O2)[C@@H]1C`, in data set [4], the inhibition entry was “Dose-Dependent Effect”.

Regarding `CO/C1=C\C(C)=C\[C@@H](C)[C@@H](O)[C@@H](C)C/C(C)=C/C=C/[C@H](OC)[C@@H]([C@@H](C)[C@@H](O)[C@H](C)[C@@]2(O)C[C@@H](OC(=O)c3ccccc3)[C@H](C)[C@@H](C(C)C)O2)OC1=O`, the IC50 in data set [2] was 128 nM.

As usually defined, the IC50 is the point on the concentration scale where inhibition reaches its midpoint.
